In ChEMBL document CHEMBL1156036, “A class of novel N-(3S-1,2,3,4-tetrahydroisoquinoline-3-carbonyl)-L-amino acid derivatives: their synthesis, anti-thrombotic activity evaluation, and 3D QSAR analysis” (Eur J Med Chem, 2009) one finds IC50, Activity and Ratio data, which are given here for nine molecules.

Square brackets hold non-standard residues; d marks the D form. Peptide text beside a SMILES is read from it. Tic = O=C(O)[C@@H]1Cc2ccccc2CN1

Common to all, as to type: functional
Assay [1] can be described thus: Antiplatelet aggregatory activity in pig […] assessed as inhibition of ADP-induced platelet aggregation. The following applies: Sus scrofa. Summed up: (§1)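 Pig blood spun 1000g 10 min for platelet-rich plasma, then 1500g 10 min for platelet-poor plasma; platelets adjusted to 2×10^8/ml with autologous PPP. Test agent in NS (final 100 to 0.001 μM) added to 0.5 ml plasma, then inducer in NS: PAF 0.1 μM, ADP 10 μM, AA 350 μM or thrombin 0.1 U/ml (final). Optical aggregometry, 37 °C, 5 min, six tubes.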

Assay [2] is described as follows: Antiplatelet aggregatory activity in pig […] assessed as inhibition of arachidonic acid-induced platelet aggregation. The following applies: Sus scrofa. Summed up:
as §1

Assay [3] is described as follows: Antiplatelet aggregatory activity in pig […] assessed as inhibition of platelet-activating factor-induced platelet aggregation. Conditions: Sus scrofa. Summed up:
as §1

Assay [4] in a line: Antiplatelet aggregatory activity in pig […] assessed as inhibition of thrombin-induced platelet aggregation. The following applies: Sus scrofa. Summed up: as §1
Assay [5] relates to Rattus norvegicus. The assay is described as follows: Antithrombotic activity in Wistar rat assessed as reduction of wet thrombus weight at 15 umol/kg, iv after 15 mins. The procedure, abridged:
(§2)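 Male Wistar rats, 250-300 g, given agent dissolved in NS (kept on ice) intravenously; Aspirin 15 μmol/kg as reference, NS as vehicle. Pentobarbital sodium 80.0 mg/kg i.p. Arteriovenous shunt from right carotid artery to left jugular vein via polyethylene tube containing a thread; blood flowed 15 min; wet thrombus weighed, n = 12, mean ± SD.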

Assay [6] concerns Rattus norvegicus. The assay is described as follows: Antithrombotic activity in Wistar rat assessed as reduction of wet thrombus weight at 15 umol/kg, po after 15 mins.
For assay [7], the system named is Rattus norvegicus. The assay is described as follows: Antithrombotic activity in Wistar rat assessed as reduction of wet thrombus weight at 5 umol/kg, iv after 15 mins. The procedure, abridged: as §2
Assay [8] is filed under the species Rattus norvegicus. The assay is described as follows: Ratio of compound antithrombotic potency to aspirin antithrombotic potency in Wistar rat assessed as reduction of wet thrombus weight.
Assay [9] concerns Rattus norvegicus. The assay is described as follows: Antithrombotic activity in Wistar rat assessed as reduction of wet thrombus weight at 5 umol/kg, po after 15 mins. The procedure, abridged: (§3)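 Oral dosing of male Wistar rats at 5, 1 or 0.2 μmol/kg in NS, or NS (0.6 ml) alone. Pentobarbital sodium 80.0 mg/kg ip; 30 min later vessels exposed. Weighed 6-cm thread in heparin-filled (50 IU/ml in NS) polyethylene tube linking carotid artery to jugular vein; 15 min flow; wet thrombus weight recorded, n = 12.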

In assay [10] the test system is Rattus norvegicus. The assay is described as follows: Antithrombotic activity in Wistar rat assessed as reduction of wet thrombus weight at 1 umol/kg, po after 15 mins. The procedure, abridged: as §3
Assay [11] relates to Rattus norvegicus. The assay is described as follows: Antithrombotic activity in Wistar rat assessed as reduction of wet thrombus weight at 0.2 umol/kg, po after 15 mins. Summed up:
as §3

On to `O=C(O)[C@@H]1Cc2ccccc2CN1`, for which the IC50 in [1] stood at 552 nM; in assay [2], 452 nM; in assay [3] it was 960 nM; in [4], 881 nM. Also, the Activity in the assay on Rattus norvegicus [5] came to 21.52 mg; in the assay with Rattus norvegicus [6], 23.88 mg.

As to `N=C(N)NCCC[C@H](NC(=O)[C@@H]1Cc2ccccc2CN1)C(=O)O` (H-[Tic]-Arg-OH), the IC50 amounted to 124 nM in assay [1], 361 nM in assay [2], 1340 nM in assay [3] and 496 nM in assay [4]. The Activity in the assay on Rattus norvegicus [7] was found to be 18.73 mg; in the assay with Rattus norvegicus [9], 19.01 mg; in the assay with Rattus norvegicus [10], 24.38 mg; with Rattus norvegicus [11] it was 29.11 mg. Besides, in the assay listed under Rattus norvegicus [8], the Ratio is reported as over 30.

`O=C(O)[C@@H]1CCCN1C(=O)[C@@H]1Cc2ccccc2CN1` (H-[Tic]-Pro-OH): the IC50 in assay [1] was 364 nM; in assay [2], 103 nM; in assay [3] it was 1400 nM; in [4], 185 nM. In the assay on Rattus norvegicus [7], the Activity came out at 20.25 mg. For the same molecule, in the assay filed under Rattus norvegicus [8], the Ratio is reported as over 30.

Consider `O=C(O)[C@H](CO)NC(=O)[C@@H]1Cc2ccccc2CN1` (H-[Tic]-Ser-OH), for which the IC50 is 388 nM in assay [1], 416 nM in assay [2], 942 nM in assay [3] and 841 nM in assay [4]. Moreover, the Activity in the assay with Rattus norvegicus [7] was 23.58 mg. Also, the Ratio in the assay listed under Rattus norvegicus [8] was over 30.

On to `C[C@@H](O)[C@H](NC(=O)[C@@H]1Cc2ccccc2CN1)C(=O)O` (H-[Tic]-Thr-OH), for which the IC50 in assay [1] amounted to 164 nM; in [2] it was 418 nM; in assay [3], 588 nM; in assay [4], 763 nM. Further, the Activity in the assay with Rattus norvegicus [7] is 21.25 mg. The Ratio in the assay listed under Rattus norvegicus [8] was over 30.

With `O=C(O)[C@H](Cc1c[nH]c2ccccc12)NC(=O)[C@@H]1Cc2ccccc2CN1` (H-[Tic]-Trp-OH), the IC50 in assay [1] came to 120 nM; in assay [2], 374 nM; in assay [3], 668 nM; in assay [4], 234 nM. Moreover, in the assay with Rattus norvegicus [7], the Activity is reported as 21.3 mg. In addition, the Ratio in the assay listed under Rattus norvegicus [8] was over 30.

For the molecule `O=C(O)[C@H](Cc1ccc(O)cc1)NC(=O)[C@@H]1Cc2ccccc2CN1` (H-[Tic]-Tyr-OH), the IC50 in assay [1] stood at 481 nM; in assay [2], 390 nM; in [3], 1150 nM; in assay [4], 970 nM. In addition, the Activity in the assay with Rattus norvegicus [7] was determined as 19.31 mg. The Ratio in the assay listed under Rattus norvegicus [8] is on record as over 30.

Consider `CC(C)[C@H](NC(=O)[C@@H]1Cc2ccccc2CN1)C(=O)O` (H-[Tic]-Val-OH), for which the IC50 in [1] was determined as 382 nM; in [2], 388 nM; in assay [3], 943 nM; in assay [4], 199 nM. Also, the Activity with Rattus norvegicus [7] is recorded as 19.2 mg. The Ratio in the assay filed under Rattus norvegicus [8] was over 30.

Regarding `CC(=O)Oc1ccccc1C(=O)O` [ASPIRIN], the Activity with Rattus norvegicus [5] came to 27.6 mg.

Broadly, the IC50 is the concentration that inhibits the measured activity by half.
